Tn7 DDE FP = inhibitors of Tn7 peptide binding to fibrin DD(E), primary screen, biochemical, fluorescence polarization, human fibrin, Tn7 probe; hit rate 0.13% among 370,000; AID 720508, 2013; Fibrinogen beta chain (Homo sapiens), P02675; FP displacement of FITC-Tn7 peptide from fibrin DD(E); 0% = median of compound wells per plate; inhibition, % at 8.3 µM;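 active = inhibition above the mean of compounds falling within the control limits plus 3 SD of them, cut at about 14% in these data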;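 also: 0% = plate median of compound wells and 100% = 10 µM Aha-Tn7 peptide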
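Assay system: Fibrin-DD(E) protein isolated from polymerized human fibrin clots; read-out basis: percent inhibition; medium: Tris/NaCl/CaCl2 buffer, pH 7.8; signal: FP measurement; incubation: 10 min plus 3 h, room temperature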
SKN-1 block = suppressors of acrylamide-induced Pgst-4::GFP reporter in worms, primary screen, SKN-1 inhibitor project, whole organism, uHTS, GFP/RFP fluorescence ratio, strain VP596; inhibition, % at 21.8 µM; C. elegans VP596 Pgst-4::GFP/RFP ratio, 24 h; hit rate 0.49% among 360,000;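 active = interference check ratio from 0.5 to 1.5 plus GFP to RFP signal ratio inhibition reaching or exceeding a fixed threshold, cut at about 30% in these data, passing the limit was not always enough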
Neddyl block = inhibitors of cullin neddylation, primary screen, biochemical, TR-FRET, uHTS, NAE and Ubc12. NEDD8-conjugating enzyme Ubc12 (Homo sapiens) + NEDD8-activating enzyme E1 regulatory …. calls only at 25 µM. hit rate 0.58% among 360,000. AID 651699, 2012; in the data active = inhibition above about 36%
Target sequence (P61081 whole entry, looked up): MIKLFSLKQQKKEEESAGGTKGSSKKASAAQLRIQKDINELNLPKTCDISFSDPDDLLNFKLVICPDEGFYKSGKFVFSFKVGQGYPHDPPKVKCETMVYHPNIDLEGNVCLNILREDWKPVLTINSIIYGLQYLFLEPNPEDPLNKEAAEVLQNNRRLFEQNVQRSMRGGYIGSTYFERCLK
Target sequence (Q13564 whole entry, looked up): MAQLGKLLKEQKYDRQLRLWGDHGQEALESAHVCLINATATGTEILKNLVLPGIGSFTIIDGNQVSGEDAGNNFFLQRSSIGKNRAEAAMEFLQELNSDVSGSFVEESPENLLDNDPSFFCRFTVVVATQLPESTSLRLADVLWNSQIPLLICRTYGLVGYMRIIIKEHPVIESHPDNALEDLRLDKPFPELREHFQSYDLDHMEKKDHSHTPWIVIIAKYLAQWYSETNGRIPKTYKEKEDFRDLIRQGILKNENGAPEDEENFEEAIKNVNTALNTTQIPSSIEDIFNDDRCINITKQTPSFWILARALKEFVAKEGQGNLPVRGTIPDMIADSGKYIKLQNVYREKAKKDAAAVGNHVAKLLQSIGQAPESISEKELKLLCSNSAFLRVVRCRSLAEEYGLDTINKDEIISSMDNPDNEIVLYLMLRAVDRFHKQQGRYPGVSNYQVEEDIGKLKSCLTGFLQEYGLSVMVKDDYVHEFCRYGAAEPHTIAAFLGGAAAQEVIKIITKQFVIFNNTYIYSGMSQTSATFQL
proKLK7 act = proKLK7 zymogen activators, primary screen, biochemical, fluorescence intensity; Kallikrein-7 (Homo sapiens), P49862; purified proKLK7, EDANS-DABCYL substrate fluorescence; 100% is mature enzyme control, 0% vehicle; activation, % at 7 µM; hit rate 0.9% among 370,000;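 active = activation above the mean of all tested compounds plus 3 SD, computed per campaign excluding outliers beyond control limits, cut at about 13% in these data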
DDE Tn6 FP inh = inhibitors of Tn6 peptide binding to fibrin DD(E), primary screen, biochemical, fluorescence polarization, human fibrin, Tn6 probe | Fibrinogen beta chain (Homo sapiens), P02675 | Fibrin DD(E) TRITC-Tn6 fluorescence polarization displacement | inhibition, % at 8.3 µM | hit rate 0.21% among 370,000;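 active = inhibition above a per-campaign cutoff: mean of compounds within control limits plus 3 SD, cut at about 15% in these data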;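 also: 0% = median of all compound wells on the plate and 100% = blocking peptide control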
MT1-MMP act inh = blockers of MT1-MMP proenzyme processing, primary screen, HT1080 RFP-PRO-GFP cells, GFP/RFP fluorescence; Matrix metalloproteinase-14 (Homo sapiens), P50281; GFP/RFP ratio fluorescence, overnight; percent of plate control window, DMSO zero; GFP/RFP ratio change, % at 20 µM; hit rate 0.061% among 360,000; AID 651647, 2012;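 active = GFP/RFP ratio change of at least 30% with cell ATP level not reduced by more than half and red fluorescence within 50% of control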
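Assay system: HT1080 RFP-PRO-GFP cells | Dosing: 20 µM single dose, 1% DMSO | Incubation: Cells overnight before dosing, compound overnight, 37 °C, 5% CO2 | Evaluation: GFP/RFP fluorescence ratio | Control set: DMSO-only wells and HT1080 RFP-L50D-GFP cell wells as references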
DDE Tn6 FP ctr = DD(E)-Tn6 binding inhibition, counter-screen; AID 720621; hit rate 2% among 680; shares compounds with DDE Tn6 FP inh; Fibrin DD(E), TRITC-Tn6 fluorescence polarization displacement; 0% = median of compound wells, not DMSO; inhibition, % at 8.3 µM;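 active = inhibition above the mean of test compounds lying between the control limits plus 3 SD of those, cut at about 14% in these data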;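 also: 0% = median of compound wells and 100% = wells with Aha-Tn7 blocking peptide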
DDE Tn6 confirm = inhibitors of Tn6 peptide binding to fibrin DD(E), confirmation, biochemical, fluorescence polarization, human fibrin, Tn6 probe; AID 720631, 2013; shares compounds with DDE Tn6 FP inh; inhibition, % at 8.3 µM; hit rate 10% among 680; FP displacement of TRITC-Tn6 peptide from DD(E); 0% = per-plate median of test wells;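 active = inhibition above the mean of compounds lying within the control limits plus 3 SD, cut at about 16% in these data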;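 also: 100% = high control wells holding a competing inhibitor peptide at 10 µM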
Starred values were filed as active, the others as inactive. Sampled rows, rich in hits. Any-hit rate of the full collection: about 2.2%.

Cc1ccc(NC(=O)c2ccccc2N2C(=O)C3C4C=CC(C5CC45)C3C2=O)cc1C (stereo not drawn) was read as Tn7 DDE FP 5, SKN-1 block -2, Neddyl block inactive, proKLK7 act 0, DDE Tn6 FP inh -1 and MT1-MMP act inh -3.
COc1ccc(CNC(=O)C2CCN(c3nn4c(=O)cc(C)nc4s3)CC2)cc1 was read as Tn7 DDE FP -4, SKN-1 block -2, Neddyl block inactive, proKLK7 act 0, DDE Tn6 FP inh 3 and MT1-MMP act inh 1.
CCn1c2ccccc2c2cc(/C=N/NC(=O)c3ccc(O)cc3)ccc21 was read as Tn7 DDE FP 1, SKN-1 block 8, proKLK7 act -15, DDE Tn6 FP inh 4 and MT1-MMP act inh 8.
`Cc1cccc(NC(=O)/C(C#N)=C/c2ccc[nH]2)c1C` gave Tn7 DDE FP 6, SKN-1 block 0, Neddyl block inactive, proKLK7 act -1, DDE Tn6 FP inh -1 and MT1-MMP act inh -6.
Screening Cc1c(O)ccc(/C(Cc2ccc3ccccc3n2)=N\N)c1O returned Tn7 DDE FP -2, SKN-1 block 13, Neddyl block inactive, proKLK7 act -1, DDE Tn6 FP inh 3 and MT1-MMP act inh -24.
Screening CC(=O)Nc1ccc2nc(-c3ccccn3)[nH]c2c1 returned Tn7 DDE FP 2, SKN-1 block -24, proKLK7 act -3, DDE Tn6 FP inh -4 and MT1-MMP act inh 6.
Cc1cc2ccccc2n1CCNC(=O)Cc1ccccc1 was read as Tn7 DDE FP 11, SKN-1 block 42, Neddyl block inactive, proKLK7 act 0, DDE Tn6 FP inh 26*, MT1-MMP act inh 43, DDE Tn6 FP ctr -6 and DDE Tn6 confirm -4.
O=C(c1cc(COc2ccc(F)cc2Cl)on1)N1C[C@H]2CC[C@H]1C2 was read as Tn7 DDE FP 2, SKN-1 block 15, Neddyl block inactive, proKLK7 act 1, DDE Tn6 FP inh 4 and MT1-MMP act inh 7.
Screening CC1(C)c2ccccc2N2CC(=O)N(CC(N)=O)C21C (stereo not drawn) returned Tn7 DDE FP -12, SKN-1 block 84, Neddyl block inactive, proKLK7 act 0, DDE Tn6 FP inh 76*, MT1-MMP act inh 34, DDE Tn6 FP ctr -3 and DDE Tn6 confirm -5.
`Cc1cc2cc(CNC(=O)c3ccc(S(=O)(=O)N4CCOCC4)cc3)ccc2n1C` gave Tn7 DDE FP 3, SKN-1 block 45, Neddyl block inactive, proKLK7 act 0, DDE Tn6 FP inh 53*, MT1-MMP act inh 35, DDE Tn6 FP ctr 5 and DDE Tn6 confirm 19*.
Screening Cc1ccc(-c2cc(C(=O)NN=Cc3cccc(Oc4ccccc4)c3)[nH]n2)cc1C returned Tn7 DDE FP 1, proKLK7 act 0, DDE Tn6 FP inh 19*, DDE Tn6 FP ctr 4 and DDE Tn6 confirm 0.
`O=C(Nc1ccccc1N1CCCC1)c1cc(Cl)ccc1Cl` gave Tn7 DDE FP 0, SKN-1 block 6, Neddyl block inactive, proKLK7 act -1, DDE Tn6 FP inh 5 and MT1-MMP act inh -1.
For O=C(CSc1ccc(-c2nc3ccccc3[nH]2)cn1)Nc1ccc(S(=O)(=O)NC2CC2)cc1 the results were Tn7 DDE FP -4, SKN-1 block 8, Neddyl block inactive, proKLK7 act -2, DDE Tn6 FP inh 182*, MT1-MMP act inh 10, DDE Tn6 FP ctr 9 and DDE Tn6 confirm -12.
`O=C1c2cccc3c(O)ccc(c23)C(=O)N1Cc1ccccc1` gave Tn7 DDE FP -1, SKN-1 block -27, Neddyl block inactive, proKLK7 act 0, DDE Tn6 FP inh 24*, MT1-MMP act inh -217, DDE Tn6 FP ctr 19* and DDE Tn6 confirm 19*.
For CC1CCC(NC(=O)C2CCC(CNc3c(N4CCCCC4)c(=O)c3=O)CC2)CC1 (stereo not drawn) the results were Tn7 DDE FP 2, SKN-1 block 0, Neddyl block inactive, proKLK7 act 0, DDE Tn6 FP inh 17*, MT1-MMP act inh 1, DDE Tn6 FP ctr 4 and DDE Tn6 confirm -7.
O=C(COC(=O)c1ccccc1Cc1ccccc1)Nc1ccc(SC(F)F)cc1 was read as Tn7 DDE FP -4, SKN-1 block 8, Neddyl block inactive, proKLK7 act 1, DDE Tn6 FP inh 16*, MT1-MMP act inh 4, DDE Tn6 FP ctr -1 and DDE Tn6 confirm -21.
CC(C)(O)C(=O)NNC(=S)Nc1cccc(C(F)(F)F)c1 was read as Tn7 DDE FP 5, SKN-1 block 1, Neddyl block inactive, proKLK7 act 0, DDE Tn6 FP inh 17*, MT1-MMP act inh 3, DDE Tn6 FP ctr 3 and DDE Tn6 confirm 2.
O=C(CSc1nc2ccccc2[nH]1)Nc1nc(-c2ccc(Br)cc2)cs1 was read as Tn7 DDE FP -1, SKN-1 block -7, Neddyl block inactive, proKLK7 act 0, DDE Tn6 FP inh 41*, MT1-MMP act inh 4, DDE Tn6 FP ctr 2 and DDE Tn6 confirm -5.
`CC(=O)N1N=C(c2ccc(C)cc2)CC1c1ccc2c(c1)OCO2` (stereo not drawn) gave Tn7 DDE FP 8, SKN-1 block -9, Neddyl block inactive, proKLK7 act 1, DDE Tn6 FP inh 1 and MT1-MMP act inh 2.
Screening Cc1cc(C)c(S(=O)(=O)NCCn2c(C)cc3ccccc32)c(C)c1 returned Tn7 DDE FP -8, SKN-1 block 54, Neddyl block inactive, proKLK7 act 0, DDE Tn6 FP inh 56*, MT1-MMP act inh 42, DDE Tn6 FP ctr -4 and DDE Tn6 confirm 23*.
`Cc1cc2cc(CNC(=O)c3ccc(S(=O)(=O)N(C)C)cc3)ccc2n1C` gave Tn7 DDE FP -2, SKN-1 block 45*, Neddyl block inactive, proKLK7 act -1, DDE Tn6 FP inh 65*, MT1-MMP act inh 32, DDE Tn6 FP ctr 5 and DDE Tn6 confirm 14.

Source: PubChem (several laboratories)
